Experiment [1] relates to Escherichia coli. Briefly: Antibacterial activity against Escherichia coli JT13 deficient in acpH gene assessed as microbial growth inhibition.
The test system of experiment [2] is Escherichia coli. The experiment in a line: Antibacterial activity against Escherichia coli JT6 assessed as microbial growth inhibition.
Experiment [3] relates to Escherichia coli. The experiment in a line: Induction of holo-ACP accumulation in Escherichia coli JT6 pJT5 plasmid expressing AcpH at 100 ug/ml after 3 hrs by Western blotting. It counts as functional, organism-based. In short, it runs like this: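 JT6 cells carrying pJT5 (AcpH under arabinose control), with empty pBAD322 as the vector control, treated with 100 μg/ml N5-Pan. At 3 h, crude cell extracts were run on conformationally sensitive gel electrophoresis. Proteins were electroblotted and probed by Western blot with anti-ACP antibody.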

The subject of experiment [4] is Escherichia coli. Briefly: Inhibition of coenzyme A synthesis in acpH null mutant containing Escherichia coli JT6 transformed with pBAD24 plasmid expressing CoaD gene assessed as decrease in acetyl CoA level at 100 ug/ml after 90 mins by HPLC relative to untreated control. The format is functional, organism-based.
Experiment [5] has as its system Escherichia coli. The experiment in a line: Inhibition of coenzyme A synthesis in acpH null mutant containing Escherichia coli JT6 transformed with pBAD24 plasmid expressing CoaE gene assessed as decrease in acetyl CoA level at 100 ug/ml after 90 mins by HPLC relative to untreated control. The format is functional, organism-based.
In experiment [6] the test system is Escherichia coli. Briefly: Inhibition of coenzyme A synthesis in acpH null mutant containing Escherichia coli JT6 transformed with pBAD24 plasmid expressing CoaBC gene assessed as decrease in acetyl CoA level at 100 ug/ml after 90 mins by HPLC relative to untreated control. It counts as functional, organism-based.
Experiment [7] deals with Escherichia coli. The experiment in a line: Induction of ethyldethia-ACP accumulation in Escherichia coli JT6 at 200 ug/ml by gel electrophoresis. It counts as functional, organism-based. In short, it runs like this:
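Exponentially growing E. coli JT6 (UB1005 tolC::Tn10, lacking the outer membrane efflux exit duct) in M9 minimal medium with 0.4% glycerol and 0.1% vitamin-free Casamino Acids. Culture supplemented with 200 μg/ml N5-Pan. ACP species resolved by conformationally sensitive gel electrophoresis.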

The test system of experiment [8] is Escherichia coli. The experiment in a line: Inhibition of coenzyme A synthesis in Escherichia coli JT7 carrying panD deletion assessed as decrease in acetyl CoA level at 100 ug/ml after 90 mins by HPLC relative to untreated control. It counts as functional. The essentials: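 The culture was split, one half given 100 μg/ml N5-Pan, and both incubated a further 90 min. CoA pools were extracted and analysed by reverse-phase C18 HPLC with internal standards.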

The subject of experiment [9] is Escherichia coli. Briefly: Antibacterial activity against acpH null mutant containing Escherichia coli JT6 transformed with pJT5 expressing AcpH assessed as microbial growth inhibition. The format is functional, organism-based.
The subject of experiment [10] is Escherichia coli. Briefly: Inhibition of coenzyme A synthesis in acpH null mutant containing Escherichia coli JT6 transformed with pBAD24 plasmid expressing CoaA gene assessed as decrease in acetyl CoA level at 100 ug/ml after 90 mins by HPLC relative to untreated control. The format is functional, organism-based.

One compound from ChEMBL document CHEMBL1240394, “Antibacterial activity of N-pentylpantothenamide is due to inhibition of coenzyme a synthesis” (2010) can be followed below.

The source made the active and inactive calls. The calls are words filed in the database; no cut-off is given here.

Consider `CCCCCNC(=O)CCNC(=O)[C@H](O)C(C)(C)CO`, for which the “growth inhibition (GI)” value in experiment [1] and in experiment [2] was “Active” in each case. Also, the result in [3] and in experiment [7] was Active. Also, the inhibition entry in experiment [4], in experiment [5], in experiment [6] and in [10] was “Active” each time. The “fold change (FC)” value in [8] is reported as over 10. The “growth inhibition (GI)” value in [9] is “inactive”.
